Measurements: ChEMBL document CHEMBL1156074, “Diazo transfer-click reaction route to new, lipophilic teicoplanin and ristocetin aglycon derivatives with high antibacterial and anti-influenza virus activity: an aggregation and receptor binding study” (J Med Chem, 2009)
In brackets after ≈: the same amount, converted by molar mass. Activity calls are given as the source filed them.

Legend:
Enterococcus = experiment: Antibacterial activity against vancomycin and teicoplanin-resistant Enterococcus harboring vanA resistance gene; type: functional
Enterococcus faecalis [1] = experiment: Antibacterial activity against vancomycin and teicoplanin-resistant Enterococcus faecalis 15376 harboring vanA gene after 18 hrs by broth microdilution method; type: functional; settings: Enterococcus faecalis, 15376, 18 h
Influenza A virus [2] = experiment: Antiviral activity against Influenza A virus (A/Puerto Rico/8/34(H1N1)) assessed as inhibition of virus-induced cytopathic effect by cell-based assay; type: functional, organism-based, A/Puerto Rico/8/1934(H1N1)
Summary of the method: (§1)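 Virus-induced cytopathic effect is scored visually in infected cell cultures. EC50 is defined as the compound concentration producing 50% inhibition of the CPE. A compound is recorded as not active when there is no inhibition at the highest concentration tested or at a subtoxic concentration.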

Influenza A virus [3] = experiment: Antiviral activity against Influenza A virus (A/Puerto Rico/8/34(H1N1)) assessed as cell viability by cell-based MTS assay; type: functional, organism-based; settings: A/Puerto Rico/8/1934(H1N1)
Summary of the method: (§2)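 Cell-based influenza assay. The read-out is cell viability by the colorimetric formazan-based MTS assay. EC50 is the concentration giving 50% inhibition of the virus-induced cytopathic effect.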

H3N2 subtype [4] = experiment: Antiviral activity against Influenza A virus (A/Hong Kong/7/87(H3N2)) assessed as inhibition of virus-induced cytopathic effect by cell-based assay; type: functional, organism-based; settings: A/Hong Kong/7/1987(H3N2); summary of the method: as §1
H3N2 subtype [5] = experiment: Antiviral activity against Influenza A virus (A/Hong Kong/7/87(H3N2)) assessed as cell viability by cell-based MTS assay; type: functional, organism-based; settings: A/Hong Kong/7/1987(H3N2); summary of the method: as §2
Influenza B virus [6] = experiment: Antiviral activity against Influenza B virus (B/Hong Kong/5/72) assessed as inhibition of virus-induced cytopathic effect by cell-based assay; type: functional; settings: B/Hong Kong/05/1972; summary of the method: as §1
Influenza B virus [7] = experiment: Antiviral activity against Influenza B virus (B/Hong Kong/5/72) assessed as cell viability by cell-based MTS assay; type: functional; settings: B/Hong Kong/05/1972; summary of the method: as §2
Bacillus subtilis [8] = experiment: Antibacterial activity against Bacillus subtilis ATCC 6633 after 18 hrs by broth microdilution method; type: functional; settings: ATCC 6633, 18 h
Staphylococcus aureus [9] = experiment: Antibacterial activity against methicillin-sensitive Staphylococcus aureus ATCC 33591 after 18 hrs by broth microdilution method; type: functional; settings: ATCC 33591, 18 h
Staphylococcus aureus [10] = experiment: Antibacterial activity against methicillin-sensitive Staphylococcus aureus ATCC 29213 after 18 hrs by broth microdilution method; type: functional; settings: ATCC 29213, 18 h
[11] = tested on: Staphylococcus epidermidis; experiment: Antibacterial activity against biofilm of Staphylococcus epidermidis ATCC 35984 after 18 hrs by broth microdilution method; type: functional; settings: RP62A
[12] = tested on: Staphylococcus epidermidis; experiment: Antibacterial activity against Staphylococcus epidermidis after 18 hrs by broth microdilution method; type: functional
Enterococcus faecalis [13] = experiment: Antibacterial activity against vancomycin and teicoplanin-sensitive Enterococcus faecalis ATCC 29212 after 18 hrs by broth microdilution method; type: functional; settings: ATCC 29212, 18 h
Enterococcus faecalis [14] = experiment: Antibacterial activity against vancomycin-resistant and teicoplanin-sensitive Enterococcus faecalis ATCC 51299 harboring vanB gene after 18 hrs by broth microdilution method; type: functional; settings: ATCC 51299, 18 h
Influenza B virus [15] = experiment: Antiviral activity against Influenza B virus (B/Hong Kong/5/72) assessed as inhibition of virus-induced cytopathic effect at highest concentration by cell-based assay; type: functional; settings: B/Hong Kong/05/1972; summary of the method: as §1
Influenza B virus [16] = experiment: Antiviral activity against Influenza B virus (B/Hong Kong/5/72) assessed as cell viability at subtoxic concentration by cell-based MTS assay; type: functional; settings: B/Hong Kong/05/1972
Enterococcus faecalis [17] = experiment: Bactericidal activity against vancomycin and teicoplanin-resistant Enterococcus faecalis 15376 harboring vanA gene after overnight incubation; type: functional
Influenza A virus [18] = experiment: Antiviral activity against Influenza A virus (A/Puerto Rico/8/34(H1N1)) assessed as inhibition of virus-induced cytopathic effect at highest concentration by cell-based assay; type: functional, organism-based; settings: A/Puerto Rico/8/1934(H1N1); summary of the method: as §1
Influenza A virus [19] = experiment: Antiviral activity against Influenza A virus (A/Puerto Rico/8/34(H1N1)) assessed as cell viability at subtoxic concentration by cell-based MTS assay; type: functional, organism-based; settings: A/Puerto Rico/8/1934(H1N1)
H3N2 subtype [20] = experiment: Antiviral activity against Influenza A virus (A/Hong Kong/7/87(H3N2)) assessed as inhibition of virus-induced cytopathic effect at highest concentration by cell-based assay; type: functional, organism-based; settings: A/Hong Kong/7/1987(H3N2); summary of the method: as §1
H3N2 subtype [21] = experiment: Antiviral activity against Influenza A virus (A/Hong Kong/7/87(H3N2)) assessed as cell viability at subtoxic concentration by cell-based MTS assay; type: functional, organism-based; settings: A/Hong Kong/7/1987(H3N2)
Bacillus subtilis [22] = experiment: Bactericidal activity against Bacillus subtilis ATCC 6633 after overnight incubation; type: functional
Staphylococcus aureus [23] = experiment: Bactericidal activity against methicillin-sensitive Staphylococcus aureus ATCC 33591 after overnight incubation; type: functional
Staphylococcus aureus [24] = experiment: Bactericidal activity against methicillin-sensitive Staphylococcus aureus ATCC 29213 after overnight incubation; type: functional
[25] = tested on: Staphylococcus epidermidis; experiment: Bactericidal activity against biofilm of Staphylococcus epidermidis ATCC 35984 after overnight incubation; type: functional; settings: RP62A
[26] = tested on: Staphylococcus epidermidis; experiment: Bactericidal activity against Staphylococcus epidermidis after overnight incubation; type: functional
Enterococcus faecalis [27] = experiment: Bactericidal activity against vancomycin and teicoplanin-sensitive Enterococcus faecalis ATCC 29212 after overnight incubation; type: functional
Enterococcus faecalis [28] = experiment: Bactericidal activity against vancomycin-resistant and teicoplanin-sensitive Enterococcus faecalis ATCC 51299 harboring vanB gene after overnight incubation; type: functional
[29] = Octanol-aqueous buffer partition coefficient, log P at pH 7 by shake-flask method; type: physicochemical
[30] = Influenza A virus, A/Puerto Rico/8/1934(H1N1)

Structure (SMILES)	MIC (Enterococcus faecalis [1]) [µg/mL]	EC50 (Influenza A virus [2]; [30]) [µM]	EC50 (Influenza A virus [3]) [µM]	EC50 (H3N2 subtype [4]) [µM]	EC50 (H3N2 subtype [5]) [µM]	MIC (Bacillus subtilis [8]) [µg/mL]	MIC (Staphylococcus aureus [9]) [µg/mL]	MIC (Staphylococcus aureus [10]) [µg/mL]	MIC [11] [µg/mL]	MIC [12] [µg/mL]	MIC (Enterococcus faecalis [13]) [µg/mL]	MIC (Enterococcus faecalis [14]) [µg/mL]	inhibition (Influenza B virus [15])	inhibition (Influenza B virus [16])	MBC (Enterococcus faecalis [17]) [µg/mL]	inhibition (Influenza A virus [18])	inhibition (Influenza A virus [19])	inhibition (H3N2 subtype [20])	inhibition (H3N2 subtype [21])	MBC (Bacillus subtilis [22]) [µg/mL]	also measured
CN[C@H](CC(C)C)C(=O)N[C@H]1C(=O)N[C@@H](CC(N)=O)C(=O)N[C@H]2C(=O)N[C@H]3C(=O)N[C@H](C(=O)N[C@H](C(=O)O)c4cc(O)cc(O)c4-c4cc3ccc4O)[C@H](O[C@H]3C[C@](C)(N)[C@@H](O)[C@H](C)O3)c3ccc(c(Cl)c3)Oc3cc2cc(c3O[C@@H]2O[C@H](CO)[C@@H](O)[C@H](O)[C@H]2O[C@H]2C[C@](C)(NCc3ccc(-c4ccc(Cl)cc4)cc3)[C@@H](O)[C@H](C)O2)Oc2ccc(cc2Cl)[C@H]1O [ORITAVANCIN]	–	–	–	–	–	–	–	–	–	–	–	–	–	–	–	–	–	–	–	–	MIC (Enterococcus): < 1 µg/mL
CCCCCCCCCCOCc1cn([C@H]2C(=O)N[C@H]3C(=O)N[C@H](C(=O)N[C@H]4C(=O)N[C@H]5C(=O)N[C@H](C(=O)N[C@@H](C(=O)OC)c6cc(O)cc(O)c6-c6cc5ccc6O)[C@H](O)c5ccc(cc5)Oc5cc4cc(c5O)Oc4ccc(cc4)[C@H]3O)c3cc(O)c(C)c(c3)Oc3cc2ccc3O)nn1	> 256	0.1	0.1	0.2	0.5	> 256	> 256	> 256	> 256	> 256	> 256	> 256	–	–	–	–	–	–	–	–	EC50 (Influenza B virus [6]): 0.2 µM; EC50 (Influenza B virus [7]): 0.2 µM
NC12CC3CC(CC(C3)C1)C2 [AMANTADINE]	–	45	35	0.8	0.4	–	–	–	–	–	–	–	inactive	inactive	–	–	–	–	–	–	–
COC(=O)[C@@H]1NC(=O)[C@H]2NC(=O)[C@H](NC(=O)[C@@H]3NC(=O)[C@H]4NC(=O)[C@@H](Cc5ccc(c(Cl)c5)Oc5cc3cc(c5O)Oc3ccc(cc3Cl)[C@H]2O)NC(=O)[C@H](N=[N+]=[N-])c2ccc(O)c(c2)Oc2cc(O)cc4c2)c2ccc(O)c(c2)-c2c(O)cc(O)cc21 [METHYL ESTER OF AZIDO TEICOPLANIN AGLYCON]	128 (≈ 103 µM)	–	–	–	–	2 (≈ 1.61 µM)	64 (≈ 51.7 µM)	64 (≈ 51.7 µM)	64 (≈ 51.7 µM)	64 (≈ 51.7 µM)	128 (≈ 103 µM)	128 (≈ 103 µM)	inactive	inactive	256 (≈ 207 µM)	inactive	inactive	inactive	inactive	4 (≈ 3.23 µM)	MBC (Staphylococcus aureus [23]): 256 µg/mL (≈ 207 µM); MBC (Staphylococcus aureus [24]): 256 µg/mL (≈ 207 µM); MBC [25]: 256 µg/mL (≈ 207 µM); MBC [26]: 256 µg/mL (≈ 207 µM); MBC (Enterococcus faecalis [27]): 256 µg/mL (≈ 207 µM); MBC (Enterococcus faecalis [28]): 256 µg/mL (≈ 207 µM)
COC(=O)[C@@H]1NC(=O)[C@H]2NC(=O)[C@H](NC(=O)[C@@H]3NC(=O)[C@H]4NC(=O)[C@H](NC(=O)[C@H](N=[N+]=[N-])c5ccc(O)c(c5)Oc5cc4cc(O)c5C)[C@H](O)c4ccc(cc4)Oc4cc3cc(c4O)Oc3ccc(cc3)[C@H]2O)c2ccc(O)c(c2)-c2c(O)cc(O)cc21	–	–	–	–	–	–	–	–	–	–	–	–	inactive	inactive	–	–	–	–	–	–	logD [29]: 0.29
COC(=O)[C@@H]1NC(=O)[C@H]2NC(=O)[C@H](NC(=O)[C@@H]3NC(=O)[C@H]4NC(=O)[C@@H](Cc5ccc(c(Cl)c5)Oc5cc3cc(c5O)Oc3ccc(cc3Cl)[C@H]2O[C@@H]2O[C@H](CO)[C@@H](O)[C@H](O)[C@H]2NC(C)=O)NC(=O)[C@H](N=[N+]=[N-])c2ccc(O)c(c2)Oc2cc(O)cc4c2)c2ccc(O)c(c2)-c2c(O)cc(O)cc21	16 (≈ 11.1 µM)	–	–	–	–	8 (≈ 5.55 µM)	4 (≈ 2.77 µM)	4 (≈ 2.77 µM)	8 (≈ 5.55 µM)	4 (≈ 2.77 µM)	16 (≈ 11.1 µM)	16 (≈ 11.1 µM)	inactive	inactive	256 (≈ 178 µM)	inactive	inactive	inactive	inactive	8 (≈ 5.55 µM)	MBC (Staphylococcus aureus [23]): 8 µg/mL (≈ 5.55 µM); MBC (Staphylococcus aureus [24]): 8 µg/mL (≈ 5.55 µM); MBC [25]: 8 µg/mL (≈ 5.55 µM); MBC [26]: 4 µg/mL (≈ 2.77 µM); MBC (Enterococcus faecalis [27]): 256 µg/mL (≈ 178 µM); MBC (Enterococcus faecalis [28]): 256 µg/mL (≈ 178 µM)
CCCCCCCCCCOCc1cn([C@H]2C(=O)N[C@@H]3Cc4ccc(c(Cl)c4)Oc4cc5cc(c4O)Oc4ccc(cc4Cl)[C@@H](O[C@@H]4O[C@H](CO)[C@@H](O)[C@H](O)[C@H]4NC(C)=O)[C@@H]4NC(=O)[C@H](NC(=O)[C@@H]5NC(=O)[C@@H](NC3=O)c3cc(O)cc(c3)Oc3cc2ccc3O)c2ccc(O)c(c2)-c2c(O)cc(O)cc2[C@H](C(=O)OC)NC4=O)nn1	2 (≈ 1.22 µM)	–	–	–	–	2 (≈ 1.22 µM)	0.5 (≈ 0.305 µM)	1 (≈ 0.61 µM)	1 (≈ 0.61 µM)	1 (≈ 0.61 µM)	2 (≈ 1.22 µM)	2 (≈ 1.22 µM)	inactive	inactive	256 (≈ 156 µM)	inactive	inactive	inactive	inactive	4 (≈ 2.44 µM)	MBC (Staphylococcus aureus [23]): 0.5 µg/mL (≈ 0.305 µM); MBC (Staphylococcus aureus [24]): 1 µg/mL (≈ 0.61 µM); MBC [25]: 1 µg/mL (≈ 0.61 µM); MBC [26]: 1 µg/mL (≈ 0.61 µM); MBC (Enterococcus faecalis [27]): 256 µg/mL (≈ 156 µM); MBC (Enterococcus faecalis [28]): 128 µg/mL (≈ 78.1 µM)
NC(=O)c1ncn([C@@H]2O[C@H](CO)[C@@H](O)[C@H]2O)n1 [RIBAVIRIN]	–	–	9.7	9	6	–	–	–	–	–	–	–	–	–	–	–	–	–	–	–	EC50 (Influenza A virus [2]): 9 µM; EC50 (Influenza B virus [6]): 9 µM; EC50 (Influenza B virus [7]): 3.6 µM
CC(N)C12CC3CC(CC(C3)C1)C2 (stereo unspecified) [RIMANTADINE]	–	10	13	0.1	0.2	–	–	–	–	–	–	–	inactive	inactive	–	–	–	–	–	–	–
COC(=O)[C@H]1NC(=O)[C@H]2NC(=O)[C@H](NC(=O)[C@@H]3NC(=O)[C@H]4NC(=O)[C@H](NC(=O)[C@H](N=[N+]=[N-])c5ccc(O)c(c5)Oc5cc4cc(O)c5C)[C@H](O)c4ccc(cc4)Oc4cc3cc(c4O)Oc3ccc(cc3)[C@H]2O)c2ccc(O)c(c2)-c2c(O)cc(O)cc21	–	9	8.8	20	9.2	–	–	–	–	–	–	–	–	–	–	–	–	–	–	–	–
